Data: ChEMBL document CHEMBL2396530, “In vitro and in vivo evaluation of polymethylene tetraamine derivatives as NMDA receptor channel blockers” (Bioorg Med Chem Lett, 2013)
Active and inactive are the calls of the source. No cut-off for these calls is given here.

Tests used:
Mus musculus [1] = assay: Antithrombotic activity in photochemically-induced thrombosis C57B/L mouse model assessed as decrease in brain infarction size at 1 to 10 mg/kg, iv after 24 hrs; format: functional, organism-based
[2] = target: Glutamate NMDA receptor; GRIN1/GRIN2A (Homo sapiens, UniProt Q05586+Q12879); assay: Antagonist activity at recombinant GluN1/GluN2A receptor (unknown origin) expressed in Xenopus laevis oocytes assessed as inhibition of glycine/glutamate-induced inward current at -70mV by two-electrode voltage clamp assay; format: cell-based, Oocyte
Glutamate NMDA receptor; GRIN1/GRIN2A, sequence (Q12879 whole entry, other chains not shown): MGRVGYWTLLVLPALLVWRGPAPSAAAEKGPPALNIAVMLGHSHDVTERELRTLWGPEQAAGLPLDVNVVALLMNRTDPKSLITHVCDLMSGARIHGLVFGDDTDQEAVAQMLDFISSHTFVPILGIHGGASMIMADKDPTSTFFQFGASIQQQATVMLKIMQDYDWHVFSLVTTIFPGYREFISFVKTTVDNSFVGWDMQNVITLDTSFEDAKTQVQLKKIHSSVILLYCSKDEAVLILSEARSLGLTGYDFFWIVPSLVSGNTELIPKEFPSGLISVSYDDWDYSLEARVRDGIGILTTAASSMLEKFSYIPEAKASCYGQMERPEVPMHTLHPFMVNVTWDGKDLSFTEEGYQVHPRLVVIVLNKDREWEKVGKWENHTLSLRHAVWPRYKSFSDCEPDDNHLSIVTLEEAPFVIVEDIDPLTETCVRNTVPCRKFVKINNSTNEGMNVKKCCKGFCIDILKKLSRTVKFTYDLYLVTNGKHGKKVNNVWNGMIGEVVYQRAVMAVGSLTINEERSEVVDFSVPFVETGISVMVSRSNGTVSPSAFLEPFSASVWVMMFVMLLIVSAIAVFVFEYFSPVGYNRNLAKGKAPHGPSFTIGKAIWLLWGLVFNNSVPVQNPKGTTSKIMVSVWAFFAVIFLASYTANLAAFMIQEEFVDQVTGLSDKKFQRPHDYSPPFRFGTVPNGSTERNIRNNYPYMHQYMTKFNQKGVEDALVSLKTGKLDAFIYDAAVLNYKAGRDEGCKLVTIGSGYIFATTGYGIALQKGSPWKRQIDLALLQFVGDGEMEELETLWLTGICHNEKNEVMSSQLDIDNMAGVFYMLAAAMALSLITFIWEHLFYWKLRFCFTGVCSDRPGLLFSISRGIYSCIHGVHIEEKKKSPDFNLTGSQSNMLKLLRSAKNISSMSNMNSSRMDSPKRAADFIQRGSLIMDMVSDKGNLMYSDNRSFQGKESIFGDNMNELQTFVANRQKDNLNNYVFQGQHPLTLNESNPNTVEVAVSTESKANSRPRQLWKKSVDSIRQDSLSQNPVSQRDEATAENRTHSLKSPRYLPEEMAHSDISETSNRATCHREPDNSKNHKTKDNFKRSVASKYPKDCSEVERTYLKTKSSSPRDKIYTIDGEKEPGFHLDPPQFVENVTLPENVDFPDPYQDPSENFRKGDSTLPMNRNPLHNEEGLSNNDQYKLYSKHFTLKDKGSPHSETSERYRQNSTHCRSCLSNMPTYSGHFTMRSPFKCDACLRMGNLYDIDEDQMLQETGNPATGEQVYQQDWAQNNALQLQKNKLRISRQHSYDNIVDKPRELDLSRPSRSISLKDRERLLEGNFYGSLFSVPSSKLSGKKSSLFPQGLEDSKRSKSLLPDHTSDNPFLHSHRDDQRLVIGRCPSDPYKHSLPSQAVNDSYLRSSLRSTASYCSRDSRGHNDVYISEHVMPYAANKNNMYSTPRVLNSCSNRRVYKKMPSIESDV
Method in brief: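 Xenopus oocytes injected with GluN1 plus GluN2A cRNA at 1:5 ratio (0.1–4 ng GluN1 plus 0.5–20 ng GluN2A). Two-electrode voltage clamp at -70 mV. Receptors activated by superfusing glycine and glutamate (10 µM). Inward currents recorded. Concentration–inhibition curves built from 5 concentrations per compound to give IC50.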

Mus musculus [3] = assay: Antithrombotic activity in photochemically-induced thrombosis C57B/L mouse model assessed as decrease in brain infarction size at 10 mg/kg, iv after 24 hrs; format: functional, organism-based; set-up: dose 10 mg/kg
Mus musculus [4] = assay: Antithrombotic activity in photochemically-induced thrombosis C57B/L mouse model assessed as decrease in brain infarction size at 0.4 mg/kg, iv after 24 hrs; format: functional, organism-based; set-up: dose 0.4 mg/kg

| SMILES | Activity (Mus musculus [1]) | IC50 [2] | Activity (Mus musculus [3]) | Activity (Mus musculus [4]) |
| --- | --- | --- | --- | --- |
| c1ccc(C(CNCCCCCCNCCCCCCCCNCCCCCCNCC(c2ccccc2)c2ccccc2)c2ccccc2)cc1 | inactive | 11 nM | – | – |
| CC12CC3CC(C)(C1)CC(N)(C3)C2 | – | – | Active | – |
| COc1ccccc1CNCCCCCCCCNCCCCCCNCCCCCCCCNCc1ccccc1OC | inactive | 257 nM | – | – |
| COc1ccccc1CNCCCCCCNCCCCCCCCNCCCCCCNCc1ccccc1OC [METHOCTRAMINE] | inactive | 138 nM | – | – |
| COc1ccccc1CNCCCCCNCCCCCCCCCCNCCCCCNCc1ccccc1OC | inactive | 89.3 nM | – | – |
| COc1ccccc1CNCCCCCNCCCCCCNCCCCCNCc1ccccc1OC | – | 315 nM | – | Active |
| c1ccc(C(CNCCCCCCNCCCCCCCCCCCCNCCCCCCNCC(c2ccccc2)c2ccccc2)c2ccccc2)cc1 | inactive | 4.2 nM | – | – |
